Source: PubChem BioAssay
M5 PAM = potentiates acetylcholine response at human M5 receptor; P08912; CHO-K1 hM5, Fluo-8 calcium, ACh EC20 PAM; 0% = ACh EC20, 100% = ACh EC100; activation, % at 3 µM; 360,000 compounds, 0.3% hits; AID 624038;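 active = activation above the run cutoff, the mean activation of all test compounds plus 3 SD, cut at about 18% in these data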
Target sequence (P08912 whole entry, looked up): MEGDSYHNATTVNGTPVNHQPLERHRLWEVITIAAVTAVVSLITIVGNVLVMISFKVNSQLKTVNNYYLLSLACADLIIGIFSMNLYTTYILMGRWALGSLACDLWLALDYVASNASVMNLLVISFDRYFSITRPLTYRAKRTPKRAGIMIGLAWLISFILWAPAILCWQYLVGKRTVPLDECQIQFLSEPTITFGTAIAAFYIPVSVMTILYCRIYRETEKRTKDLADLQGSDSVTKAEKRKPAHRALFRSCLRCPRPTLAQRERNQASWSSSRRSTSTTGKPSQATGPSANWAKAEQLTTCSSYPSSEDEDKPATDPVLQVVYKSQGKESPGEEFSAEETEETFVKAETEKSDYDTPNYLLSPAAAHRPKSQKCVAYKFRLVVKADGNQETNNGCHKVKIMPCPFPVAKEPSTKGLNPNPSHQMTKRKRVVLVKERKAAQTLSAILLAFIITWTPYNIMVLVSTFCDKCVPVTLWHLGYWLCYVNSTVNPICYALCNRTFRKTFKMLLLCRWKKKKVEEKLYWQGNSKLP
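system = human M5 receptor in CHO-K1 cells | compound = one concentration, 3 µM final (nominal) | schedule = Post-acetylcholine fluorescence recording 140 s | signal = Fluo-8 calcium dye fluorescence, kinetic read | benchmarks = low control EC20 acetylcholine (0%), high control EC100 acetylcholine (100%) | repeats = singlicate, one well per test compound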
M4 antag = blocks acetylcholine activation of human M4 receptor; P08173; CHO-hM4 cells, ACh EC80, Fluo-8 calcium fluorescence; inhibition, % at 3 µM; 360,000 compounds, 0.73% hits; AID 624125;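 active = inhibition above its plate's cutoff, the mean inhibition of sample wells plus 3 SD, cut at about 27% in these data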
M5 antag = antagonists of human muscarinic M5 receptor (CHRM5). P08912. CHO-hM5 cells, Fluo-8 calcium fluorescence, ACh EC80. inhibition, % at 3 µM. 360,000 compounds, 0.59% hits. AID 624040;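 active = inhibition above a per-plate cutoff, the mean of that plate's test compounds plus 3 SD, cut at about 27% in these data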
CHRM5 agonist = agonists of human muscarinic M5 receptor (CHRM5); CHO-K1 hM5 cells, Fluo-8 calcium fluorescence; 0% DMSO wells, 100% maximal acetylcholine response; activation, % at 3 µM; 360,000 compounds, 0.19% hits; AID 624037;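 active = activation above the run's mean over test compounds plus 3 SD, cut at about 23% in these data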;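 also: signal is peak over basal fluorescence ratio across the kinetic read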
CHRM4 PAM = CHRM4 positive allosteric modulation. P08173. CHO-K1 hM4/Gqi5, Fluo-8 calcium fluorescence, ACh EC20; 0% = ACh EC20, 100% = maximal ACh. activation, % at 3 µM. 360,000 compounds, 0.4% hits. AID 624126;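 active = activation above its plate's cutoff, the mean activation of sample wells plus 3 SD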
M4 ag = agonists of human muscarinic M4 receptor (CHRM4); P08173; CHO-K1 hM4/Gqi5, Fluo-8 calcium fluorescence; vehicle 0%, full acetylcholine response 100%; activation, % at 3 µM; 360,000 compounds, 0.14% hits;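 active = activation above the run mean over all test wells plus 3 SD, cut at about 32% in these data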;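 also: peak over basal fluorescence ratio per well then scaled between controls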
Hits are given with their value; - = inactive; . = no result given. Hits are enriched below; roughly 1.9% of the tested compounds scored in any of these assays.

SMILES	M5 PAM	M4 antag	M5 antag	CHRM5 agonist	CHRM4 PAM	M4 ag
O=c1[nH]c(=O)n(C2CCCCC2)c(O)c1/C=C/C=Nc1ccccc1	-	-	-	28	-	-
CCCCCCn1c(=O)c(C(=O)Nc2ncccc2C)c(O)c2ccccc21	-	-	-	-	-	-
O=C(c1ccc(Cl)cc1)C1CCCN(C2CCSCC2)C1 (configuration not stated)	-	37	27	-	-	-
C=CCNC(=S)Nc1ccc(OC(=O)Nc2ccc(Cl)c(Cl)c2)cc1	-	-	28	-	-	-
CCOC(=O)[C@]12Cc3cc(OC)ccc3[C@H]1N(C1CCCCC1)C(=O)c1cc(OC)ccc12	-	-	-	-	-	-
CCN1CCN(CC(c2ccccc2)c2ccccc2)CC1	-	-	36	-	-	-
COc1ccc(/C=C/C=C2C(=O)NC(=S)NC2=O)cc1	-	-	-	-	-	-
O=C(Nc1ccc(F)cc1)c1c(O)c2c(n(Cc3ccccc3)c1=O)CCCC2	-	-	-	-	21	-
C[N+]12CCC(CC1)C(C(O)(c1ccccc1)c1cccs1)C2 (configuration not stated)	-	94	94	-	-	-
C[N+]1(C)C2CC(OC(=O)C(CO)c3ccccc3)CC1C1OC12 (configuration not stated)	-	.	99	-	.	.
CCOC(=O)c1ccc(NC(=O)N2CC3CC(C2)c2cccc(=O)n2C3)cc1 (configuration not stated)	-	-	-	-	-	-
CCCC[n+]1cc(/N=C(\[O-])OC)on1	36	-	-	-	-	-
Cc1cccc(NC(=O)COC(=O)c2cc(C)n(C3CC3)c2C)c1	-	-	-	-	-	-
NC(Cc1ccc(Cl)cc1)c1csc(Nc2ncccn2)n1 (configuration not stated)	-	96	-	-	-	-
Cc1cccc(C(O)(C(=O)O)c2ccccc2)c1 (configuration not stated)	-	-	-	-	-	-
C[CH2][Hg][S]c1ccccc1C(=O)O	-	36	-	-	33	-
CN1[C@@H]2CC[C@H]1CC(OC(=O)C1C=Nc3ccccc31)C2 (some centres not stated)	-	-	-	-	-	-
CC(C)(C)P(=O)(N1CCOCC1)N1CCOCC1	-	-	-	-	-	-
CCOC(=O)[C@]12Cc3cc(C)ccc3[C@H]1N(Cc1ccccc1)C(=O)c1ccccc12	-	-	-	-	-	-
COc1cc(/C=C/c2nc3ccccc3c(=O)n2-c2ccc(O)cc2)ccc1O	-	29	-	-	-	-
CN1CCC(OC(=O)Cc2ccccc2)CC1	-	-	-	-	-	-
Cc1cc(Oc2cc(NN3CCCCC3)c([N+](=O)[O-])cc2[N+](=O)[O-])ccc1[N+](=O)[O-]	-	-	-	-	-	-
COc1ccc(-c2cc(-c3ccccc3)[n+](C)c(-c3ccccc3)c2)cc1	-	-	-	-	-	-
Cc1ccc(S(=O)(=O)N2Cc3cc(-c4ccccc4)ccc3-n3nncc3C2)cc1	-	-	-	-	-	-
O=C1NC(=O)C(=Cc2ccc(Cl)cc2)C(=O)N1	-	-	-	-	-	-
CC1CC(OC(=O)c2ccccc2)CC(C)N1C (configuration not stated)	-	30	-	-	-	-
CCOC(=O)[C@@]1(C#N)[C@@H]2C=CC(C(N)=O)=CN2[C@@H](C(N)=O)[C@@H]1c1cccc(Cl)c1	31	-	-	-	-	-
O=C(c1cccs1)C1CN2CCC1CC2 (configuration not stated)	-	-	-	-	-	-
CN1C2CCC1CC(OC(c1ccccc1)c1ccccc1N)C2 (configuration not stated)	-	100	99	-	-	-
CCOC(=O)/C(CCCN(CC)CC)=N\O	-	34	35	-	-	-
